Test results reported in ChEMBL document CHEMBL1121902 (J Med Chem, 1981).
Structures can show the parent of a compound that is named as a salt.

Assays:
[1] = tested on: Canis familiaris; assay: Compound was tested for its ability to block isoproterenol-induced increases in heart rate(HR) in anesthetized dogs.; details: Canis lupus familiaris, read-out: pA2 app (converted)
[2] = tested on: Canis familiaris; assay: Compound was tested for its ability to block isoproterenol-induced contractile force in anesthetized dogs.; details: Canis lupus familiaris, read-out: pA2 app (converted)
[3] = Beta adrenergic receptor antagonist potency relative to propranolol.; format: functional
Summary of the method: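 Pentobarbital-anesthetized mongrel dogs. Isoproterenol dose-response curves (heart rate, contractile force, femoral artery flow) repeated after cumulative doses of 10, 100 and 1000 µg/kg of racemic hydrochloride in isotonic saline. Apparent pA2 taken from the curve shifts. […] One compound per dog, four dogs each.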

[4] = tested on: Canis familiaris; assay: Concentration required to decrease hindlimb perfusion pressure(55 mmHg) in anesthetized dogs after intra arterial administration.; format: functional, Canis lupus familiaris, Artery
Summary of the method: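 Anesthetized mongrel dogs, vascularly isolated pump-perfused hindlimb held at constant blood flow. Vascular resistance was read as change in perfusion pressure. Bolus intraarterial injections into the perfusion circuit, drugs in isotonic saline, rising doses with compound order randomized at each level. Dose to lower perfusion pressure by 55 mmHg was taken. Four dogs, mean ± SE.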

[5] = tested on: Canis familiaris; assay: Compound was tested for its ability to block isoproterenol-induced vasodilation in anesthetized dogs.; details: Canis lupus familiaris, read-out: pA2 app (converted)
[6] = species: Canis familiaris; assay: Vasodilator potency relative to propranolol.; format: functional, Canis lupus familiaris
Summary of the method: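 Anesthetized mongrel dogs with a vascularly isolated, pump-perfused hindlimb at constant blood flow; the read-out is the fall in perfusion pressure. Bolus intraarterial injections in isotonic saline into the perfusion system, lowest doses first, compound order randomized at each level; four dogs. Dose to lower pressure 55 mmHg determined.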

[7] = Partition coefficient (logD7.4); format: physicochemical; details: octanol/water, pH 7.4
Summary of the method: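 Distribution between 1-octanol and 0.16 M pH 7.4 phosphate buffer (mutually presaturated). Compound at 10^-4 M in buffer was shaken 15 min with an equal volume of octanol, then centrifuged 10 min. Run in triplicate.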

| SMILES | Kb [1] | Kb [2] | Relative potency [3] | Dose [4] | Kb [5] | Relative potency [6] | logD [7] |
| --- | --- | --- | --- | --- | --- | --- | --- |
| CC(C)NCC(O)COc1cccc2c(O)cccc12 (stereo not given) | 75.9 nM | 32.4 nM | 0.56 | 1.95 mg | 20.9 nM | 0.28 | 0.56 |
| CC(C)NCC(O)COc1cccc2cc(O)ccc12 (stereo not given) | 9.77 nM | 4.37 nM | 3.82 | 2.45 mg | 4.47 nM | 0.22 | 0.46 |
| CC(C)NCC(O)COc1cc(O)cc2ccccc12 (stereo not given) | 288 nM | 107 nM | 0.16 | 10 mg | 58.9 nM | 0.06 | 0.57 |
| CC(C)NCC(O)COc1cccc2cccc(O)c12 (stereo not given) | 229 nM | 155 nM | 0.17 | 0.58 mg | 55 nM | 0.94 | 1.4 |
| CC(C)NCC(O)COc1c(O)ccc2ccccc12 (stereo not given) | 1350 nM | 646 nM | 0.03 | 0.52 mg | 468 nM | 1.07 | 1.66 |
| CC(C)NCC(O)COc1cccc2ccccc12 (stereo not given) [PROPRANOLOL] |  |  |  | 0.55 mg |  |  |  |
| CC(C)NCC(O)COc1ccc(O)c2ccccc12 (stereo not given) [4-HYDROXYPROPRANOLOL SULFATE] | 45.7 nM | 28.8 nM | 0.77 | 4.35 mg | 31.6 nM | 0.13 | 0.53 |
| CC(C)NCC(O)COc1cccc2ccc(O)cc12 (stereo not given) | 56.2 nM | 17.4 nM | 0.95 | 2.8 mg | 26.3 nM | 0.2 | 0.62 |
